Data taken from ChEMBL document CHEMBL1833814 (Bioorg Med Chem Lett, 2011).
Converted amounts (≈) assume the structure as drawn.

How the values were obtained:
[1] = target: Fatty acid synthase (Homo sapiens, UniProt P49327); experiment: Inhibition of human FAS assessed as synthesis of long chain fatty acids from malonyl CoA after 60 mins by fluorescence assay
Procedure, shortened: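 FAS enzyme prepared from HeLa cells, in enzyme buffer (20 mM K phosphate, 1 mM EDTA, 1 mM DTT, 5% glycerol, pH 7.4). It was preincubated 60 min at 37 °C with compound (0.1% DMSO), 326 µM NADPH and 60 µM acetyl CoA in 100 mM K phosphate, 1 mM EDTA, 1 mM DTT, pH 7.0. The reaction was started with 200 µM malonyl CoA. NADPH consumption was read at 340 nm over 10 min, and the slope (Vmax) was taken.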

[2] = organism: Rattus norvegicus; experiment: Binding affinity to rat central imidazoline I2 receptor at 10 uM by radioligand binding assay
[3] = organism: Homo sapiens; experiment: Liver blood flow human; format: ADME, organism-based
[4] = tested on: U937 (Homo sapiens); experiment: Cytotoxicity against human U937 cells up to 30 uM by LDH release assay
[5] = target: Cytochrome P450 2C19 (Homo sapiens, UniProt P33261); experiment: Inhibition of human CYP2C19; format: ADME
[6] = Oral bioavailability in Han/Wistar rat at 4 mg/kg; format: ADME, organism-based; settings: in vivo
Procedure, shortened: (§1)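 Male Han/Wistar rats were dosed orally. Compound levels were measured in plasma, and in brain and CSF at 2 h.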

[7] = Aqueous solubility of compound at pH 7.4; format: physicochemical; settings: buffer
[8] = target: Muscarinic acetylcholine receptor M2 (Homo sapiens) (UniProt P08172); experiment: Binding affinity to human muscarinic M2 receptor at 10 uM by radioligand binding assay
Muscarinic acetylcholine receptor M2 (Homo sapiens), sequence (P08172 whole entry): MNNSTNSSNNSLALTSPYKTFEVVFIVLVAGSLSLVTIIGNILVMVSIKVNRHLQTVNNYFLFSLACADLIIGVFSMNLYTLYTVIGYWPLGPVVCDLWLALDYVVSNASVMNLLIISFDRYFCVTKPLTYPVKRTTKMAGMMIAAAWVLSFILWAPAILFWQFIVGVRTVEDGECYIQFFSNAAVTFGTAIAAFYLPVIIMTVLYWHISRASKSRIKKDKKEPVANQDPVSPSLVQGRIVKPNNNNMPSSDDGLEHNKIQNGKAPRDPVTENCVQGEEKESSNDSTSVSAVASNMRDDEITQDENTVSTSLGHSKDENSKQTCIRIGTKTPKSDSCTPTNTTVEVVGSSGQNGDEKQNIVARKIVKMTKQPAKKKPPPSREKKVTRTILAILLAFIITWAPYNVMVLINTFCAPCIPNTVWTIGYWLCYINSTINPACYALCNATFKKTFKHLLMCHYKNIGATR

[9] = target: Muscarinic acetylcholine receptor M3 (Homo sapiens) (UniProt P20309); experiment: Binding affinity to human muscarinic M3 receptor at 10 uM by radioligand binding assay
[10] = target: Alpha-1A adrenergic receptor (Rattus norvegicus) (UniProt P43140); experiment: Binding affinity to rat adrenergic alpha1A receptor at 10 uM by radioligand binding assay
[11] = organism: Rattus norvegicus; experiment: Binding affinity to rat ATP-sensitive potassium channel at 10 uM by radioligand binding assay
[12] = target: Cytochrome P450 2D6 (Homo sapiens, UniProt P10635); experiment: Inhibition of human CYP2D6; format: ADME
[13] = target: Cytochrome P450 1A2 (Homo sapiens, UniProt P05177); experiment: Inhibition of human CYP1A2; format: ADME
[14] = organism: Mus musculus; experiment: Binding affinity to mouse phorbol ester receptor at 10 uM by radioligand binding assay
[15] = tested on: Liver microsomes; experiment: Metabolic stability in human liver microsomes; format: ADME, Microsome
[16] = organism: Rattus norvegicus; experiment: Liver blood flow rat; format: ADME, organism-based
[17] = organism: Rattus norvegicus; experiment: Binding affinity to rat sigma 2 receptor at 10 uM by radioligand binding assay
[18] = target: Fatty acid synthase (Mus musculus, UniProt P19096); experiment: Inhibition of FAS in mouse N42 cells assessed as [14C]-acetate incorporation after 4 hrs by scintillation counting; format: cell-based
Procedure, shortened: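 Immortalized clonal neuronal mouse hypothalamic N-42 cells were exposed to compound for 60 min at 37 °C, then to 14C-acetate (10^6 dpm) for 4 h at 37 °C. Lipids were extracted with chloroform/methanol and the lower phase was evaporated. Incorporated radioactivity was measured by scintillation counting.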

[19] = target: Glutamate NMDA receptor (Rattus norvegicus) (UniProt P35439+Q00959+Q00960+Q00961+Q62645+Q8VHN2+Q9R1M7); experiment: Binding affinity to rat NMDA receptor at 10 uM by radioligand binding assay; format: protein-complex assay
[20] = target: Cytochrome P450 3A4 (Homo sapiens, UniProt P08684); experiment: Inhibition of human CYP3A4; format: ADME
[21] = target: Adenosine receptor A1 (Homo sapiens) (UniProt P30542); experiment: Binding affinity to human adenosine A1 receptor at 10 uM by radioligand binding assay
[22] = target: Histamine H1 receptor (Homo sapiens) (UniProt P35367); experiment: Binding affinity to human histamine H1 receptor at 10 uM by radioligand binding assay
[23] = target: Prostaglandin E2 receptor EP4 subtype (Homo sapiens) (UniProt P35408); experiment: Binding affinity to human EP4 receptor at 10 uM by radioligand binding assay
[24] = target: D(2) dopamine receptor (Homo sapiens) (UniProt P14416); experiment: Binding affinity to human dopamine D2short receptor at 10 uM by radioligand binding assay
[25] = target: Adenosine receptor A2a (Homo sapiens) (UniProt P29274); experiment: Binding affinity to human adenosine A2A receptor at 10 uM by radioligand binding assay
[26] = Drug level in Han/Wistar rat cerebrospinal fluid at 4 mg/kg, po after 2 hrs; format: ADME, organism-based; design: dose 4 mg/kg, route oral; settings: read-out: Drug uptake; procedure, shortened: as §1
[27] = Plasma protein binding in rat; format: ADME, cell-free; settings: read-out: PPB (converted)
[28] = Tmax in Han/Wistar rat at 4 mg/kg, po; format: ADME, organism-based; design: dose 4 mg/kg, route oral; settings: in vivo; procedure, shortened: as §1
[29] = target: Alpha-1B adrenergic receptor (Rattus norvegicus) (UniProt P15823); experiment: Binding affinity to rat adrenergic Alpha-1B receptor at 10 uM by radioligand binding assay
[30] = target: hERG (KCNH2) (Homo sapiens, UniProt Q12809); experiment: Binding affinity to human ERG at 10 uM by radioligand binding assay
[31] = Permeability across human Caco2 cells; format: ADME, cell-based; settings: Caco-2, read-out: permeability
[32] = target: Sodium-dependent noradrenaline transporter (Homo sapiens) (UniProt P23975); experiment: Binding affinity to human NET at 10 uM by radioligand binding assay
[33] = target: Sigma non-opioid intracellular receptor 1 (Homo sapiens) (UniProt Q99720); experiment: Binding affinity to human sigma 1 receptor at 10 uM by radioligand binding assay
Sigma non-opioid intracellular receptor 1 (Homo sapiens), sequence (Q99720 whole entry): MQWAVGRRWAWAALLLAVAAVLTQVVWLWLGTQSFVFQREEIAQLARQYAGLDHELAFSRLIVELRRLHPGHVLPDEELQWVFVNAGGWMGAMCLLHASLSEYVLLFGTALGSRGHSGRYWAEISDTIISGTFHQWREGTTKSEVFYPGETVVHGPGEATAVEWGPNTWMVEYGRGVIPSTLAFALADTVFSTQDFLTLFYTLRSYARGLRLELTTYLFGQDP

[34] = Drug level in Han/Wistar rat brain at 4 mg/kg, po after 2 hrs; format: ADME, organism-based; design: dose 4 mg/kg, route oral; settings: read-out: Drug uptake; procedure, shortened: as §1
[35] = target: Acetylcholine receptor subunit alpha (Homo sapiens) (UniProt P02708); experiment: Binding affinity to human bungrotoxin binding site of nicotinic acetylcholine receptor alpha1 at 10 uM by radioligand binding assay
Acetylcholine receptor subunit alpha (Homo sapiens), sequence (P02708 whole entry): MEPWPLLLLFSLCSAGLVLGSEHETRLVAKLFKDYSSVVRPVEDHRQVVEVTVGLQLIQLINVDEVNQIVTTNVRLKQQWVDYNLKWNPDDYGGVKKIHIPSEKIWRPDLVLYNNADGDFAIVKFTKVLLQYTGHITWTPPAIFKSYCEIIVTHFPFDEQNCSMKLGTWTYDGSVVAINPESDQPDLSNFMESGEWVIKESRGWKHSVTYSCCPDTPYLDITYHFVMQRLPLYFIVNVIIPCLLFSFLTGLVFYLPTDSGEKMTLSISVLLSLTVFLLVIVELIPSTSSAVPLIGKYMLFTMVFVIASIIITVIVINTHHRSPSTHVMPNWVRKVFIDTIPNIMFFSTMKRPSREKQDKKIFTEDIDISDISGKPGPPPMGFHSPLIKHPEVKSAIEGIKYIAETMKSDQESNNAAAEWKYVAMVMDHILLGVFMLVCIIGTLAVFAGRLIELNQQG

[36] = Clearance in iv dosed Han/Wistar rat; format: ADME, organism-based; settings: in vivo
Procedure, shortened: (§2)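 Male Han/Wistar rats were dosed intravenously.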

[37] = target: Alpha-2A adrenergic receptor (Homo sapiens) (UniProt P08913); experiment: Binding affinity to human adrenergic alpha2A receptor at 10 uM by radioligand binding assay
[38] = target: Mu-type opioid receptor (Homo sapiens) (UniProt P35372); experiment: Binding affinity to human MOP receptor at 10 uM by radioligand binding assay
Mu-type opioid receptor (Homo sapiens), sequence (P35372 whole entry): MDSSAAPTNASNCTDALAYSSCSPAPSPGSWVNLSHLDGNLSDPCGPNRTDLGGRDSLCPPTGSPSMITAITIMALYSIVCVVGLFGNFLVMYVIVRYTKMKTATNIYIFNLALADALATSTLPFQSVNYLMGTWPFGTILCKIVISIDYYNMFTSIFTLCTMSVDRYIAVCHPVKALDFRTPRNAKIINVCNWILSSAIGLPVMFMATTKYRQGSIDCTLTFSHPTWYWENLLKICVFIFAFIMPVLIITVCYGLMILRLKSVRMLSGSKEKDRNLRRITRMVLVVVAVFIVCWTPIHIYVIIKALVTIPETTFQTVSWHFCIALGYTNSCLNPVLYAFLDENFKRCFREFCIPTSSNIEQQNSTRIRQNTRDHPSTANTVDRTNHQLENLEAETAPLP

[39] = AUC (0 to infinity) in Han/Wistar rat at 4 mg/kg, po; format: ADME, organism-based; design: time infinity, dose 4 mg/kg, route oral; settings: plasma; procedure, shortened: as §1
[40] = target: Beta-2 adrenergic receptor (Homo sapiens) (UniProt P07550); experiment: Binding affinity to human adrenergic beta2 receptor at 10 uM by radioligand binding assay
[41] = organism: Rattus norvegicus; experiment: Binding affinity to rat dihydropyridine binding site of calcium channel L-type at 10 uM by radioligand binding assay
[42] = Cmax in Han/Wistar rat at 4 mg/kg, po; format: ADME, organism-based; design: dose 4 mg/kg, route oral; settings: in vivo; procedure, shortened: as §1
[43] = Half life in Han/Wistar rat at 4 mg/kg, po; format: ADME, organism-based; design: dose 4 mg/kg, route oral; settings: in vivo; procedure, shortened: as §1
[44] = tested on: Liver microsomes; experiment: Metabolic stability in rat liver microsomes; format: ADME, Microsome
[45] = target: Cytochrome P450 2C9 (Homo sapiens, UniProt P11712); experiment: Inhibition of human CYP2C9; format: ADME
[46] = organism: Rattus norvegicus; experiment: Binding affinity to rat agonist site of GABA-A receptor at 10 uM by radioligand binding assay
[47] = target: Pyroglutamylated RF-amide peptide receptor (Homo sapiens) (UniProt Q96P65); experiment: Binding affinity to human GPR103 receptor at 10 uM by radioligand binding assay
[48] = organism: Rattus norvegicus; experiment: Binding affinity to rat sodium channel site 2 at 10 uM by radioligand binding assay
[49] = target: Beta-1 adrenergic receptor (Homo sapiens) (UniProt P08588); experiment: Binding affinity to human beta1 adrenergic receptor at 10 uM by radioligand binding assay
Beta-1 adrenergic receptor (Homo sapiens), sequence (P08588 whole entry, looked up): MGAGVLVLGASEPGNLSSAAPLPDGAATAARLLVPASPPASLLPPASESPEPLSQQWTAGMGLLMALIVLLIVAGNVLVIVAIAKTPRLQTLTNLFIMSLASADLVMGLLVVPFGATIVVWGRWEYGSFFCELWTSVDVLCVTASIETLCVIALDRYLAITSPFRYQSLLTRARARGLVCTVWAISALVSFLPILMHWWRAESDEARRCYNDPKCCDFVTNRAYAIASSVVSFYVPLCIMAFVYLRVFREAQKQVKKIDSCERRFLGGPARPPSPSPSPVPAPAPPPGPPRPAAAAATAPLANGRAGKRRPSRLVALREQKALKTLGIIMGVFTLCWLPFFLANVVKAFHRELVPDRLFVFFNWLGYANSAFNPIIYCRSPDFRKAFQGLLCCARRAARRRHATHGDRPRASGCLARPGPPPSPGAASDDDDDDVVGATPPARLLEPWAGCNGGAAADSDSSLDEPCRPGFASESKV

[50] = Volume of distribution at steady state in iv dosed Han/Wistar rat; format: ADME, organism-based; settings: in vivo, read-out: Vdss; procedure, shortened: as §2
[51] = organism: Rattus norvegicus; experiment: Binding affinity to rat rolipram binding site at 10 uM by radioligand binding assay
[52] = target: D(1A) dopamine receptor (Homo sapiens) (UniProt P21728); experiment: Binding affinity to human dopamine D1 receptor at 10 uM by radioligand binding assay
D(1A) dopamine receptor (Homo sapiens), sequence (P21728 whole entry): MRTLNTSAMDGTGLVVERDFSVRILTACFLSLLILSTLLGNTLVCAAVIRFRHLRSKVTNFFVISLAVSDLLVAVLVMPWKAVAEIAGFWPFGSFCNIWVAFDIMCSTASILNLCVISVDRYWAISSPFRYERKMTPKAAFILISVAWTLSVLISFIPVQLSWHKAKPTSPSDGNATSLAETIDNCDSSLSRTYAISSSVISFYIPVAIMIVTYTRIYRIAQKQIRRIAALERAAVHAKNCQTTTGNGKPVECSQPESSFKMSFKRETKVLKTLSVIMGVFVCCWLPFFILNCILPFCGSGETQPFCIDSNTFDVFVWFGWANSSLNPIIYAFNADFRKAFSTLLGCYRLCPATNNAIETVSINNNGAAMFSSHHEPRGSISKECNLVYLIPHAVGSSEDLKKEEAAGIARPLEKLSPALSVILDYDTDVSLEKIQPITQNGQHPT

[53] = organism: Rattus norvegicus; experiment: Binding affinity to rat GABA-A receptor at 10 uM by radioligand binding assay

Fatty acid synthase (Homo sapiens, UniProt P49327), sequence (P49327 whole entry): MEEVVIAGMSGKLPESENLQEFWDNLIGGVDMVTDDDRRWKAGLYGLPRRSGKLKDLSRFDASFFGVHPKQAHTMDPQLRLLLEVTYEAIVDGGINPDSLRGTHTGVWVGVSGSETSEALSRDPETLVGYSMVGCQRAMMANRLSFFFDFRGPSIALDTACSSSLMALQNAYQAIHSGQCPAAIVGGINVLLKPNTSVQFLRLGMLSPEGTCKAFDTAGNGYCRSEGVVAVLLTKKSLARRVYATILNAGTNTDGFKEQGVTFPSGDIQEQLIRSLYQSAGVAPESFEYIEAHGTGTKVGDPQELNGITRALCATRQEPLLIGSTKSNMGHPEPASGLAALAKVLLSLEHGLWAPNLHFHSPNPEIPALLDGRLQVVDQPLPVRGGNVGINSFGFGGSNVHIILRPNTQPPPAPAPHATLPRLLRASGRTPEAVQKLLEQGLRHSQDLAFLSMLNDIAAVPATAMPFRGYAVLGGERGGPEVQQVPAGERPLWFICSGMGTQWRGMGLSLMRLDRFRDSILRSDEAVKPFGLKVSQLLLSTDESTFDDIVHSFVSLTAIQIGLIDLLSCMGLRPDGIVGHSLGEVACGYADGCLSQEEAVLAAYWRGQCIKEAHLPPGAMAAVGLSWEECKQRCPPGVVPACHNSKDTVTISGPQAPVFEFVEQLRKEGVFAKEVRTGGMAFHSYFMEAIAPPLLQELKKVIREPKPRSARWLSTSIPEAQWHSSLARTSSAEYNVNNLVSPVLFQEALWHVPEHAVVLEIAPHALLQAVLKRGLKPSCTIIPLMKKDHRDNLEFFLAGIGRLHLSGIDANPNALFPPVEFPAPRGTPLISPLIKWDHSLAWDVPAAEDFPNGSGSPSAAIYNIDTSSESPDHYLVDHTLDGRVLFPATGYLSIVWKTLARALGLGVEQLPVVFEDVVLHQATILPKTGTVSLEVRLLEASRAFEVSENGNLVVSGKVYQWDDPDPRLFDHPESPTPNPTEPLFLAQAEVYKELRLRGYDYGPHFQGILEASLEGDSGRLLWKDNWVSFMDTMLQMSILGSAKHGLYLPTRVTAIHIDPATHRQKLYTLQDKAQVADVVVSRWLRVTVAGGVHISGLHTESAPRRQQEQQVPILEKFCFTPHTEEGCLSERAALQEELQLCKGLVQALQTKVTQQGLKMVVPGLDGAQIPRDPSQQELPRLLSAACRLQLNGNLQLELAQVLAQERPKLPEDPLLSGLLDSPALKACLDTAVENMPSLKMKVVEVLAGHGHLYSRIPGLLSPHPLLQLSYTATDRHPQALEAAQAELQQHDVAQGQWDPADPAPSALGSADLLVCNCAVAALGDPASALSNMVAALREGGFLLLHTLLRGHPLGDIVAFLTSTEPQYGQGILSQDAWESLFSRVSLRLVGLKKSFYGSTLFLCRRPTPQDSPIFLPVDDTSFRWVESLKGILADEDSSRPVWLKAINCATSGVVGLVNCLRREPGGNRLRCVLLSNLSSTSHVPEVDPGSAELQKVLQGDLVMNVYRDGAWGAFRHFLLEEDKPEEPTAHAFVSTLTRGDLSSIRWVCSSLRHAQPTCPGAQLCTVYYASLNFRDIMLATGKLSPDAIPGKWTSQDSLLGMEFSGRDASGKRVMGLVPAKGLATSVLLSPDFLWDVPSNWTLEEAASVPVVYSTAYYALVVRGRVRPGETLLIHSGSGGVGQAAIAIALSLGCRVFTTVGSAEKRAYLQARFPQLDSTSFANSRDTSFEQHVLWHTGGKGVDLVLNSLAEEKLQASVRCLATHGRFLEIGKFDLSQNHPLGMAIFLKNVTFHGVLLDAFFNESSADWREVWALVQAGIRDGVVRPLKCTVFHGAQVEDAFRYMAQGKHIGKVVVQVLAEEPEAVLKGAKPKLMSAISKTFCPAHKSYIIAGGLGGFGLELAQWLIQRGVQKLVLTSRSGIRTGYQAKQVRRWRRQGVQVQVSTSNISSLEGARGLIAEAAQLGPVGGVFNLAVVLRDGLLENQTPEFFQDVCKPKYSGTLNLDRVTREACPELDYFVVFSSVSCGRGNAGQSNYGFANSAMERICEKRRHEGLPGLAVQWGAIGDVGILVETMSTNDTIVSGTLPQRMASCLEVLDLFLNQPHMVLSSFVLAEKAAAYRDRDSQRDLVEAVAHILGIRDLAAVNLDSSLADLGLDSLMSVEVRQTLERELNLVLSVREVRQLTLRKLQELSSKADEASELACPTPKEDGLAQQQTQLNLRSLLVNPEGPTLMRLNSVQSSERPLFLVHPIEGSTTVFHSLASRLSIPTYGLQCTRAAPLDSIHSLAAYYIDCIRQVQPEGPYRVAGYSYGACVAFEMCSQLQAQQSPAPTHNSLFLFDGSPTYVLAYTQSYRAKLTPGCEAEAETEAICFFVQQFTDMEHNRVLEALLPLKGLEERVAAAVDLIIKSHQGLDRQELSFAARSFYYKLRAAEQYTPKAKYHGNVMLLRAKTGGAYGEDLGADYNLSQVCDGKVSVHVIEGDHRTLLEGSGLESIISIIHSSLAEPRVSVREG

COCC(=O)N[C@H]1CC[C@@H](C(=O)N(C)c2ccc(-c3nc4ccccc4o3)cc2)C1
IC50 [1]: 910 nM

CCNC(=O)N[C@H]1CC[C@@H](C(=O)N(C)c2ccc(-c3nc4ccccc4o3)cc2)C1
IC50 [1]: 530 nM

CN(C)C(=O)N[C@H]1CC[C@@H](C(=O)N(C)c2ccc(-c3nc4ccccc4o3)cc2)C1
IC50 [1]: 280 nM

CN(C)CCCCCC(=O)N[C@H]1CC[C@@H](C(=O)N(C)c2ccc(-c3nc4ccccc4o3)cc2)C1
IC50 [1]: 580 nM

CCC(=O)N[C@H]1CC[C@@H](C(=O)N(C)c2ccc(-c3nc4ccccc4o3)cc2)C1 [BI 99179]
inhibition [2]: 19%
QH [3]: < 26%
Activity [4]: Non-toxic
IC50 [5]: > 10000 nM
bioavailability [6]: 46%
solubility [7]: 5 µg/mL (≈ 12.8 µM)
inhibition [8]: 10%
inhibition [9]: -6%
inhibition [10]: 17%
inhibition [11]: 12%
IC50 [12]: > 10000 nM
IC50 [13]: > 10000 nM
IC50 [1]: 79 nM
inhibition [14]: 6%
Stability [15]: Stable
QH [16]: < 27%
inhibition [17]: 13%
IC50 [18]: 600 nM
inhibition [19]: -1%
IC50 [20]: > 10000 nM
inhibition [21]: -7%
inhibition [22]: 13%
inhibition [23]: 9%
inhibition [24]: 5%
inhibition [25]: 10%
concentration at 2 h [26]: 50 nM
fraction unbound [27]: 0.024
Tmax [28]: 0.5 h
inhibition [29]: 4%
inhibition at 10 µM [30]: -5%
Papp [31]: 94 ×10⁻⁶ cm/s
inhibition [32]: 9%
inhibition [33]: -2%
concentration at 2 h [34]: 1300 nM
inhibition [35]: 9%
clearance [36]: 8.2 mL/min/kg
inhibition [37]: 2%
inhibition [38]: 0%
AUC(0-inf) [39]: 9.35 µM·h
inhibition [40]: 0%
inhibition [41]: 7%
Cmax [42]: 2110 nM
half-life [43]: 3 h
Stability [44]: Stable
IC50 [45]: > 10000 nM
inhibition [46]: 4%
inhibition [47]: -1%
inhibition [48]: 1%
inhibition [49]: 4%
Vd [50]: 1.6 L/kg
inhibition [51]: 17%
inhibition [52]: 7%
inhibition [53]: 8%

CCC(=O)N[C@@H]1CC[C@H](C(=O)N(C)c2ccc(-c3nc4ccccc4o3)cc2)C1 [BI 99990]
IC50 [1]: > 3000 nM

C/C=C/C/C=C/CCC(=O)[C@H]1O[C@H]1C(N)=O [CERULENIN]
IC50 [1]: 5800 nM
